Assay results taken from the array DNA melting data of Ke et al. (doi:10.1101/2024.01.08.574731).

Legend:
[1] = folding enthalpy; higher = less favourable; fluorescence melt of hairpins on a sequencing array, two-state fit; conditions: sodium 0.088 M
Procedure, shortened: (§1)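 Melting temperature and folding enthalpy were derived from bootstrapped two-state fits. The fitted temperatures were raised by 9.35 °C to agree with UV melts, and four replicates were combined by inverse variance. The underlying data were Cy3 fluorescence images of library hairpins, with annealed Cy3 and quencher oligos, on a sequenced MiSeq flow cell in 50 mM Na-HEPES pH 8.0, 25 mM NaCl, taken in 2.5 °C steps up to 60 °C, normalised to pre-quench Cy3 and to control constructs.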

[2] = melting temperature; fluorescence melt of hairpins on a sequencing array, two-state fit, raised by 9.35 °C to match UV melts; conditions: sodium 0.088 M
Procedure, shortened: as §1

Sequence | folding enthalpy [1] [kcal/mol] | Tm [2] [°C]
GATCTATGCCTAGATC ((((((....)))))) | -33.3 | 41
GTTTGCGAAAGCAACAAC ((((((....)))..))) | -9.1 | 33.7
GATCAGTACGCTGATC ((((((....)))))) | -44.1 | 53.8
GGGATGCGAAAGCACCC (((.(((....)))))) | -21.4 | 60
GGGACGTCGAAAGACCCC (((..(((....)))))) | -18.4 | 41
GATCACTGACGTGATC ((((((....)))))) | -32 | 54.3
GGCCACGAAAGTGCGGCC ((((((....)))..))) | -39.6 | 55.6
GATCTACATTTAGATC ((((((....)))))) | -35.3 | 39
GATCGGTGTACCGATC ((((((....)))))) | -36.3 | 65.8
GTAGGACGAAAGTCTTAC (((.(((....))).))) | -26.2 | 47.7
GTCGCAGGAAACCGCGAC (((((.(....).))))) | -43.1 | 58.9
GATCTATGACTAGATC ((((((....)))))) | -26.7 | 37.1
GACGCTGGAAACAACGTC ((((.((....)).)))) | -39.4 | 45.5
GAGCTCGGAAACGAACCC (.(.(((....))).).) | -4.42 | 19.5
GCGGGCGAAAGCCGTCGC ((((((....)))..))) | -17.3 | 54.5
GCATACGAAAGTATATGC ((((((....)))..))) | -24.7 | 41.9
GGGCATACGAAAGTACCC (((..(((....)))))) | -19.6 | 34.7
GGAATGGAAACATTCC ((((((....)))))) | -44.9 | 53.1
GTAATAGAAATATTAC ((((((....)))))) | -16.6 | 32
GCTTCGCCGAAAGGCAGC (((..(((....)))))) | -10.4 | 40.9
GGTCGGCGAAAGCCACC (((.(((....)))))) | -14.8 | 55.3
GGGATCGAAAGATCTCCC ((((((....)))..))) | -14.1 | 47.2
CGCAGTCGGAAACGAGCG (((..(((....)))))) | -10.9 | 36

Sequence | folding enthalpy [1] [kcal/mol] | Tm [2] [°C]
GCCCACGGAAACGCGAGC ((.(.((....)).).)) | -14.7 | 28
GTAGTTCGAAAGAATTAC (((.(((....))).))) | -26.8 | 42.4
GCTGGCGAAAGCCGGAGC ((((((....)))..))) | -11.4 | 56.4
GCTCTTGGAAACGAGAGC (((((.(....).))))) | -30.2 | 51.2
GGCCATGGAAACGTGGCC (((((.(....).))))) | -52.1 | 62
GTGTGCGAAAGCACCCAC ((((((....)))..))) | -8.11 | 39.3
GCACGTGGAAACGTGTGC ((((..(....)..)))) | -24.8 | 58.5
GCCCACCGAAAGGTCGGC (((.(((....))).))) | -40.4 | 53.5
GGCAGCGAAAGCTTAGCC ((((((....)))..))) | -25.7 | 51.7
GCTCAGGGAAACTTGAGC (((((.(....).))))) | -33.3 | 48.7
GCCTTGCGAAAGCAAAGC ((.((((....)))).)) | -14.9 | 55.9
GTAAACGGAAACGTCTAC (((.(((....))).))) | -21.2 | 29
GCATGCGAAAGCACATGC ((((((....)))..))) | -19 | 51
GGACTGTCGAAAGACTCC (((..(((....)))))) | -5.54 | 21.5
GGCTGAGAAATCAGCC ((((((....)))))) | -34.3 | 65.7
GCGATGGCGAAAGCCCGC (((..(((....)))))) | -18.4 | 56.5
GTAGTCGAAAGACTATAC ((((((....)))..))) | -13.2 | 42
GAGGCAGCGAAAGCTCTC (((..(((....)))))) | -10.2 | 31.8
GGTTTGGGAAACCAGATC (.(.(((....))).).) | -10.3 | 30
GGGAGCGAAAGCTGCCCC ((((((....)))..))) | -12.6 | 58.1
GATCTATACTTAGATC ((((((....)))))) | -46.9 | 45.6
GATCTGAACGCAGATC ((((((....)))))) | -26.1 | 46.3
GGTATCGAAAGATACC ((((((....)))))) | -43.2 | 62.1

Sequence | folding enthalpy [1] [kcal/mol] | Tm [2] [°C]
ACAACGAAAGTTGT (((((....))))) | -21.6 | 53.6
GCCTCAGGAAACTGAAGC ((.((((....)))).)) | -24.9 | 36.3
GACGACGAAAGTCCAGTC ((((((....)))..))) | -21.5 | 36.2
GCCCAGGGAAACCCGAGC ((.(.((....)).).)) | -6.87 | 28.3
GATCCTATCCAGGATC ((((((....)))))) | -33.8 | 53
GCATGGGGAAACCCGTGC (((.(((....))).))) | -47.5 | 58.7
GATCTCAACGGAGATC ((((((....)))))) | -35 | 52.3
GCTATGCGAAAGCGTCGC ((.(.((....)).).)) | -18.1 | 43.2
CGAATCGGAAACGAATCG (((.(((....))).))) | -37.4 | 44.7
GCTGCGGGAAACCGTGGC ((..(((....)))..)) | -35.3 | 52.6
GATCCCGGCGGGGATC ((((((....)))))) | -47.7 | 61.3
GCGTTTGCGAAAGCACGC (((..(((....)))))) | -22.6 | 55.2
GCGATGCGAAAGCATAGC ((.((((....)))).)) | -31.1 | 66.7
GATCGTCGCAACGATC ((((((....)))))) | -38.1 | 56.2
GTCGCCGAAAGGCCGGAC ((((((....)))..))) | -13.1 | 41.6
GCGTCGCCACGC ((((....)))) | -15.9 | 53.7
GTCTGCGAAAGCACTGAC ((((((....)))..))) | -15.1 | 36.3
GATCTTCTGCAAGATC ((((((....)))))) | -22 | 42.9
GTGAGACGAAAGTCGCAC (((.(((....))).))) | -31.9 | 64.5
GCATGGCGAAAGCGAAGC ((.(.((....)).).)) | -11.7 | 35.4
GTCCGCGAAAGCGCCGAC ((((((....)))..))) | -11.1 | 36.9
GCTGAGCGAAAGCTGCGC ((..(((....)))..)) | -19 | 54.7
GGTTTGGGAAACCGAATC (.((.((....)).)).) | -20.2 | 35.3

Sequence | folding enthalpy [1] [kcal/mol] | Tm [2] [°C]
GCGGACCCCGC ((((...)))) | -20.9 | 54.4
GATCCTAACAAGGATC ((((((....)))))) | -32.6 | 51.5
TATTGGAAACAATA (((((....))))) | -5.94 | 25.5
GACAGTGGAAACGTTGTC ((((..(....)..)))) | -20.9 | 36.2
GATCCATTATTGGATC ((((((....)))))) | -37.1 | 52.7
GATCAAAAGTTTGATC ((((((....)))))) | -27.7 | 42.4
GGTGTAGCGAAAGCTACC (((..(((....)))))) | -9.3 | 49.1
GGTTTCGGAAACGAAGTC (..((((....))))..) | -10.3 | 26.4
GCATGGCGAAAGCTAAGC ((.(.((....)).).)) | -12.6 | 38.4
GAAGTCCGAAAGGATTTC (((.(((....))).))) | -31.6 | 50.2
GGCCGAGGAAACTCGACC ((.((((....)))).)) | -35 | 51.4
GCGAATATCGC ((((...)))) | -16.6 | 46.5
GGGTACGAAAGTAGACCC ((((((....)))..))) | -19.2 | 46.2
GCGGCAGGAAACTGCCAC (.(((((....))))).) | -10.8 | 54.6
GTTACTCGAAAGAGCAAC (((.(((....))).))) | -27.5 | 43.3
GCTATGGGAAACCACAGC (((.(((....))).))) | -23.7 | 38.6
GTTCGCGGAAACGTGGAC ((.(.((....)).).)) | -26.9 | 44.8
GGGTCCGAAAGGACACCC ((((((....)))..))) | -11 | 55.5
GAGTCGGGAAACCGGCTC (((.(((....))).))) | -33.3 | 61.1
CGACCGGAAACGGGATCG ((((((....)))..))) | -15.7 | 38.8
GTGCTGACGAAAGTCCAC (((..(((....)))))) | -11.9 | 40.8
GGGCGCGAAAGCGGGCCC ((((((....)))..))) | -13.4 | 64.8
GCCTTCGAAAGAACTGGC ((((((....)))..))) | -21.9 | 35.7
